Assay results from ChEMBL document CHEMBL4837217, “Design, synthesis, in vitro and in vivo biological evaluation of pyranone-piperazine analogs as potent antileishmanial agents” (Eur J Med Chem, 2021).
Active and inactive are the calls of the source. No cut-off for these calls is given here.

Key:
Leishmania donovani [1] = assay: Induction of mitochondrial membrane potential dysfunction in Leishmania donovani MHOM/IN/80/Dd8 promastigotes assessed as cells with mitochondrial depolarization at 50 uM incubated for 72 hrs by JC1 staining based flow cytometry (reference value: 3.63%); format: functional
Leishmania donovani [2] = assay: Antileishmanial activity against log phase of Leishmania donovani MHOM/IN/80/Dd8 promastigotes assessed as reduction in cell viability at 50 uM incubated for 72 hrs by MTT assay; format: functional
In short: (§1)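 Log-phase luciferase-transfected L. donovani Dd8 promastigotes (M199 + 10% FBS, 24 °C) treated with compounds at 25 and 50 µM in DMSO, with 0.1% DMSO vehicle control. After 72 h, MTT added 4 h. Formazan dissolved in DMSO, read at 570 nm. Percent inhibition reported as mean ± SD of at least three independent experiments in replicate.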

Leishmania donovani [3] = assay: Antileishmanial activity against log phase of Leishmania donovani MHOM/IN/80/Dd8 promastigotes assessed as reduction in cell viability at 25 uM incubated for 72 hrs by MTT assay; format: functional; in short: as §1
Leishmania donovani [4] = assay: Antileishmanial activity against amastigote stage of Leishmania donovani MHOM/IN/80/Dd8 harboring luciferase gene infected in mouse J774 cells assessed as parasite growth inhibition at 50 uM incubated for 72 hrs by Steady-Glo reagent based luciferase assay; format: functional; conditions: for inhibition at 50 µM: MHOM/IN/80/Dd8, J774
In short: (§2)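 J774 murine macrophages, 4 × 10⁴ cells/well in RPMI with 10% FBS for 24 h, are infected for 24 h at 37 °C, 5% CO₂ with stationary-phase luciferase-transfected L. donovani Dd8 promastigotes at a 1:8 macrophage:parasite ratio. Compounds are dissolved in DMSO. Luminescence is read after Steady-Glo is added in PBS. IC₅₀ is taken from a four-parameter Hill nonlinear regression. Miltefosine is the reference.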

Leishmania donovani [5] = assay: Antileishmanial activity against amastigote stage of Leishmania donovani MHOM/IN/80/Dd8 harboring luciferase gene infected in mouse J774 cells assessed as parasite growth inhibition at 25 uM incubated for 72 hrs by Steady-Glo reagent based luciferase assay; format: functional; conditions: for inhibition at 25 µM: MHOM/IN/80/Dd8, J774; in short: as §2
Leishmania donovani [6] = assay: Antileishmanial activity against amastigote stage of Leishmania donovani MHOM/IN/80/Dd8 harboring luciferase gene infected in mouse J774 cells assessed as parasite growth inhibition incubated for 72 hrs by Steady-Glo reagent based luciferase assay; format: functional, organism-based; conditions: MHOM/IN/80/Dd8, J774, 72 h; in short: as §2
Leishmania donovani [7] = assay: Antileishmanial activity against Leishmania donovani MHOM/IN/80/Dd8 infected in BALB/c mouse assessed as reduction in organ intracellular amastigote burden at 25 mg/kg, po for 5 days and measured at 1 week post-treatment by Giemsa staining based assay relative to control; format: functional; conditions: MHOM/IN/80/Dd8, po, 288 h, time 12 day
In short: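 Female BALB/c mice (20–25 g), 5/group, infected iv with 2 × 10^7 stationary-phase L. donovani promastigotes. Reference drug given orally at 25 mg/kg daily for 5 consecutive days. Sacrificed day 7 post-treatment. Liver and spleen impression smears fixed in methanol, stained with 30% Giemsa for 2 h. Amastigotes/1000 nucleated cells counted and expressed as LDU.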

Splenocyte [8] = assay: Immunomodulatory activity in BALB/c mouse infected with Leishmania donovani amastigotes assessed as increase in IFN-gamma level in splenocytes supernatants at 25 mg/kg, po for 5 days; format: functional, organism-based; conditions: time 5.0 day
Splenocyte [9] = assay: Immunomodulatory activity in BALB/c mouse infected with Leishmania donovani amastigotes assessed as increase in IL-12 level in splenocytes supernatants at 25 mg/kg, po for 5 days; format: functional, organism-based; conditions: time 5.0 day
Splenocyte [10] = assay: Immunomodulatory activity in BALB/c mouse infected with Leishmania donovani amastigotes assessed as decrease in IL-10 level in splenocytes supernatants at 25 mg/kg, po for 5 days; format: functional, organism-based; conditions: time 5.0 day
Splenocyte [11] = assay: Immunomodulatory activity in BALB/c mouse infected with Leishmania donovani amastigotes assessed as decrease in TGF-beta level in splenocytes supernatants at 25 mg/kg, po for 5 days; format: functional, organism-based; conditions: time 5.0 day
Leishmania donovani [12] = assay: Antileishmanial activity against Leishmania donovani promastigotes assessed as parasite growth inhibition incubated for 72 hrs by Alamar Blue assay; format: functional, organism-based
[13] = Cytotoxicity against mouse J774 cells assessed as reduction in cell viability incubated for 72 hrs by MTT assay; format: cell-based
In short: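 J774 macrophages seeded at 1 × 10^5 cells/well overnight, then exposed to graded concentrations (7.81–500 µM) for 72 h at 37 °C, 5% CO2. MTT (5 mg/mL) added for 2 h, formazan solubilized in DMSO and read at 570 nm. CC50 taken as 50% viability loss relative to untreated cells.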

Leishmania donovani [14] = assay: Antileishmanial activity against log phase of Leishmania donovani MHOM/IN/80/Dd8 promastigotes assessed as reduction in cell viability by MTT assay; format: functional, organism-based; conditions: time 12-72 hrs, TDE = time-dependent effect
Leishmania donovani [15] = assay: Antileishmanial activity against Leishmania donovani MHOM/IN/80/Dd8 infected in BALB/c mouse assessed as reduction in intracellular amastigote burden in spleen at 50 mg/kg, ip for 5 days and measured at 1 week post-treatment by Giemsa staining based assay relative to control; format: functional; conditions: time 12.0 day
In short: (§3)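 Female BALB/c mice (20–25 g), 5/group, infected iv with 2 × 10^7 stationary-phase L. donovani promastigotes. Infection confirmed at 2 wk, then 50 mg/kg ip daily for 5 consecutive days. Vehicle was 5% DMSO. Sacrificed day 7 post-treatment. Giemsa-stained liver/spleen impression smears counted as amastigotes/1000 nucleated cells, expressed as LDU (amastigotes per nucleated cell × organ weight in mg), compared with untreated infected controls.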

Leishmania donovani [16] = assay: Antileishmanial activity against Leishmania donovani MHOM/IN/80/Dd8 infected in BALB/c mouse assessed as reduction in intracellular amastigote burden in liver at 50 mg/kg, ip for 5 days and measured at 1 week post-treatment by Giemsa staining based assay relative to control; format: functional; conditions: time 12.0 day; in short: as §3
Leishmania donovani [17] = assay: Antileishmanial activity against amastigote stage of Leishmania donovani MHOM/IN/80/Dd8 harboring luciferase gene infected in mouse J774 cells assessed as parasite killing incubated for 72 hrs by Steady-Glo reagent based luciferase assay; format: functional, organism-based; conditions: dose 3.12-50 µM; in short: as §2
Leishmania donovani [18] = assay: Antileishmanial activity against amastigote stage of Leishmania donovani MHOM/IN/80/Dd8 harboring luciferase gene infected in mouse J774 cells assessed as parasite growth inhibition by Giemsa staining based analysis; format: functional, organism-based; conditions: time 12-72 hrs, TDE = time-dependent effect
In short: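 J774 macrophages are infected for 24 h with stationary-phase luciferase-transfected Dd8 promastigotes at a 1:8 ratio in chamber slides. After compound treatment, cells are fixed and Giemsa-stained, and intracellular amastigotes are counted by microscopy.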

Leishmania donovani [19] = assay: Antileishmanial activity against amastigote stage of Leishmania donovani MHOM/IN/80/Dd8 harboring luciferase gene infected in mouse J774 cells assessed as parasite killing at 50 to 100 uM incubated for 72 hrs by Steady-Glo reagent based luciferase assay; format: functional; conditions: dose 50-100 µM; in short: as §2
Leishmania = assay: Antileishmanial activity against Leishmania; format: functional, organism-based
In short: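 Antiamastigote assay: J774 murine macrophages in RPMI + 10% FBS, infected 24 h at 37 °C, 5% CO2 with stationary-phase luciferase-transfected L. donovani Dd8 promastigotes (1:8 macrophage:parasite). Infectivity confirmed by Giemsa staining on parallel slides. Compounds then added and incubated 72 h. Read-out by luciferase luminescence. IC50 from four-parameter Hill nonlinear regression of the dose-response.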

Compound	inhibition at 50 µM (Leishmania donovani [2]) [%]	inhibition at 25 µM (Leishmania donovani [3]) [%]	inhibition at 50 µM (Leishmania donovani [4]) [%]	inhibition at 25 µM (Leishmania donovani [5]) [%]	also measured
N#CC(C#N)=NNc1cccc(Cl)c1 [CARBONYL CYANIDE M-CHLOROPHENYLHYDRAZONE]	–	–	–	–	Activity (Leishmania donovani [1]): 95.6%
CCCCCCCCCCCCCCCCOP(=O)([O-])OCC[N+](C)(C)C [MILTEFOSINE]	99.7	99.4	95.3	91.2	IC50 (Leishmania donovani [6]): 12.8 µM; inhibition in vivo at 25 mg/kg (Leishmania donovani [7]): > 97%; Activity (Splenocyte [8]): Active; Activity (Splenocyte [9]): Active; Activity (Splenocyte [10]): Active; Activity (Splenocyte [11]): Active
COc1ccccc1N1CCN(c2cc(-c3ccc(Br)cc3)oc(=O)c2C#N)CC1	61.2	56.6	58.3	43.3	–
N#Cc1c2c(c3c(c1N1CCN(c4ccccc4O)CC1)Cc1ccccc1-3)CSC2	–	–	57.3	45.5	inhibition (Leishmania donovani [2]): inactive; inhibition (Leishmania donovani [3]): inactive
Cc1ccc(-c2cc(N3CCN(c4ccccc4O)CC3)c(C#N)c(=O)o2)cc1	72.8	54.7	83.2	77.3	IC50 (Leishmania donovani [6]): 13 µM
COc1ccccc1N1CCN(c2cc(-c3cccs3)oc(=O)c2C#N)CC1	62.2	48.1	71.2	52.2	–
COc1ccc(-c2cc(N3CCN(c4ccccc4O)CC3)c(C#N)c(=O)o2)cc1	86.3	78.3	84.4	51.8	IC50 (Leishmania donovani [6]): 13 µM
c1ccc2[nH]c(-c3ccc(N4CCN(c5ccc(-c6nc7ccccc7[nH]6)cc5)CC4)cc3)nc2c1	–	–	–	–	IC50 (Leishmania donovani [12]): 0.41 µM
N#Cc1c(N2CCN(c3ccccc3O)CC2)cc(-c2ccc(Cl)cc2)oc1=O	25	–	–	–	inhibition (Leishmania donovani [3]): inactive; inhibition (Leishmania donovani [4]): inactive; inhibition (Leishmania donovani [5]): inactive
N#Cc1c(N2CCN(c3ccccc3Cl)CC2)cc(-c2ccc(Cl)cc2)oc1=O	58.3	55.2	71	73.1	–
COc1ccc(-c2cc(N3CCN(c4ccccc4Cl)CC3)c(C#N)c(=O)o2)cc1	69.2	60.3	62.5	51	–
N#Cc1c(N2CCN(c3ccccc3O)CC2)c2c(oc1=O)-c1ccccc1C2	82.2	14.2	60	37.8	–
N#Cc1c(N2CCN(c3ccccc3O)CC2)cc(-c2ccc(Br)cc2)c2c1CCSC2	33.3	–	83.3	71	inhibition (Leishmania donovani [3]): inactive
N#Cc1c(N2CCN(c3ccccc3O)CC2)cc(-c2cccs2)c2c1CCSC2	–	–	72.6	65	inhibition (Leishmania donovani [2]): inactive; inhibition (Leishmania donovani [3]): inactive
N#Cc1c(N2CCN(c3ccccc3O)CC2)cc(-c2ccc(Br)cc2)oc1=O	–	–	35.1	14.5	inhibition (Leishmania donovani [2]): inactive; inhibition (Leishmania donovani [3]): inactive
N#Cc1c(N2CCN(c3ccccc3O)CC2)cc(-c2cccs2)c2c1CSC2	4.8	–	79.3	60.1	inhibition (Leishmania donovani [3]): inactive
N#Cc1c(N2CCN(c3ccccc3O)CC2)cc(-c2cccs2)oc1=O	90.2	81.3	89.3	84.7	CC50 at 72 h [13]: 311 µM; Activity (Leishmania donovani [14]): Tde; Activity (Leishmania donovani [15]): Active; Activity (Leishmania donovani [16]): Active; Activity (Leishmania donovani [17]): Dose-Dependent Effect; Activity (Leishmania donovani [18]): Tde; Activity (Leishmania donovani [19]): >89%; IC50 (Leishmania donovani [6]): 15.3 µM
N#Cc1c(N2CCN(c3ccccc3O)CC2)cc(-c2cccc3ccccc23)oc1=O	78.6	77.3	80.8	71.4	IC50 (Leishmania donovani [6]): 13 µM
N#Cc1c(N2CCN(c3ccccc3Cl)CC2)cc(-c2ccccc2)oc1=O	72.9	46.9	73.7	49.2	–
N#Cc1c(N2CCN(c3ccccc3O)CC2)c2c(oc1=O)-c1ccccc1CC2	81.3	35.9	64.8	37.8	–
N#Cc1c(N2CCN(c3ccccc3O)CC2)cc(-c2ccccc2)c2c1CSC2	87.8	82.1	–	–	inhibition (Leishmania donovani [4]): inactive; inhibition (Leishmania donovani [5]): inactive
N#Cc1c(N2CCN(c3cccc(Cl)c3)CC2)cc(-c2ccccc2)oc1=O	57.3	44	72.1	47.4	–
N#Cc1c(N2CCN(c3ccccc3O)CC2)cc(-c2ccc(Br)s2)oc1=O	88.1	52.1	85.1	74.8	IC50 (Leishmania donovani [6]): 13 µM
N#Cc1c(N2CCN(c3ccccc3Cl)CC2)cc(-c2ccc(Br)cc2)oc1=O	66.5	57.9	68.5	60.5	–
CCn1nc2cc(N/C(C)=C3/C(=O)C=C(C)OC3=O)ccc2c1Cl	–	–	–	–	IC50 (Leishmania): 2.48 µM
